# Screening data from PubChem BioAssay.
# CFTR F508del cor = correctors of CFTR F508del function in bronchial epithelial cells. CFBE cells, YFP halide quenching; stimulated with forskolin plus potentiator P3; % fluorescence drop versus neutral controls. activity (quench increase), % at 7.58 µM. hit rate 0.36% among 350,000;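 active = mean added fluorescence quench of at least 8% versus neutral control, with both replicates also reaching 8%; inconclusive = only one of the mean or replicate conditions met; inactive = mean below 8% and not both replicates reaching 8%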;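 note: cells transiently co-express mutant CFTR-F508del with the halide-sensitive YFP; corrector assay measuring rescue of mutant channel to the surface after 24 h compound exposure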
# Env fusion inh = inhibitors of HIV Env-mediated cell fusion | HeLa-JRFL Env/CEM21 cell fusion, luciferase | inhibition, % at 12.3 µM | hit rate 1.1% among 360,000 | AID 651610;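 active = mean replicate inhibition score of at least 50 and every replicate individually at or above 50; inconclusive = only one of the two criteria met; inactive = mean below 50 and not all replicates reaching 50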;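 note: 0% = plate neutral controls and 100% = maraviroc near 300 nM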
# PGC1a acetyl inh = lowers PGC1a acetylation signal in U2OS cells; AlphaScreen anti-acetyl-lysine; with virally co-expressed GCN5 acetyltransferase; inhibition, % at 15.6 µM; hit rate 0.17% among 350,000;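 active = every replicate shows inhibition of at least 40%; inconclusive = mean inhibition at least 40% but some replicate below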;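 note: 0% = neutral control wells and 100% = positive control wells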
# EWS-Fli inh = inhibitors of EWS/Fli oncoprotein transcriptional activity; A673 NR0B1-luciferase reporter, viability-normalised; inhibition, % at 12.6 µM; hit rate 0.67% among 350,000;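 active = mean inhibition of at least 50% after viability correction, with every replicate also passing that limit; inconclusive = mean reaches 50% but only one of two replicates passes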;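 note: firefly luciferase signal divided by Alamar Blue viability fluorescence both relative to DMSO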
# PAX8 inh HTS = lowers PAX8-driven luciferase in RMG-I cells. RMG-I TPO-luciferase reporter, SteadyGlo, 24 h. inhibition, % at 12.6 µM. hit rate 1.2% among 360,000. AID 652154;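 active = mean replicate inhibition at least 60% with every replicate also reaching 60%; inconclusive = only one of the two criteria is met; inactive = mean below 60% and not all replicates reaching 60%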;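 note: luciferase light reporting Pax8 driven TPO promoter activity; plate controls were median of neutral control wells for no effect and mitoxantrone controls for full effect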
# FN deposition inh = fibronectin deposition inhibition | inhibition, % at 12.6 µM | AH1F fibroblasts, Alexa488-fibronectin deposition fluorescence, overnight | hit rate 0.086% among 350,000 | AID 743247;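 active = mean inhibition across replicates of 30% or more, regardless of how many single replicates reach that level; inconclusive = mean under 30% yet at least half of replicates reach 30%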;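 note: positive control wells lacked labelled fibronectin entirely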
#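 material = AH1F fibroblast monolayer depositing Alexa488-labelled fibronectin into matrix | amount = 10000 AH1F cells/well | buffer or medium = DMEM plus 2% serum, read in PBS | incubation = 1 h cell adhesion before compound, then overnight fibronectin incubation | detection = fluorescence at 485 nm excitation, 525 nm emission | evaluation = percent inhibition as loss of matrix-bound fibronectin fluorescence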
# DNA binder FP = DNA binding small molecules | salmon sperm DNA acridine orange fluorescence polarization | hit rate 2% among 640 | AC35, µM (doses to about 68 µM), for the others: at the top dose activity change, negative = DNA binding | shares compounds with EWS-Fli inh;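 active = fitted curve reaches a 35% signal fall AC35 below twice the sample's top valid tested dose, actives reach about 48 µM in these data; inactive = the rest, including activity in the rising direction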;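 note: lower polarization ratio signals compound binding to DNA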
# Active calls of the source: *; ? = inconclusive; nt = no result shown; ! = not active in a repeat; [ ] = another dose, or the depositor's remark. Hits are enriched below; roughly 2.3% of the tested compounds scored in any of these assays.
SMILES,CFTR F508del cor,Env fusion inh,PGC1a acetyl inh,EWS-Fli inh,PAX8 inh HTS,FN deposition inh,DNA binder FP
O=C(Sc1cccc2cccnc12)c1ccccc1Br,1.5,27.7,nt,50.5*,99.9*,27.7,-0.8%
COc1cc(S(=O)(=O)N(CCc2ccccc2)Cc2cccs2)ccc1-n1cnnn1,nt,?,7.8,nt,nt,-1.7,nt
Cc1ccc(C(=O)CC(=O)c2cc(Cl)ccc2O)cc1,nt,-54.9,-9.2,nt,nt,-7.2,nt
O=C(C[C@H]1C=C[C@H](NC(=O)C2CC2)[C@@H](CO)O1)NCc1ccncc1,-2.0,0.5[16.7 µM],-4.5,-0.5,-7.0,-9.4,nt
COc1ccc2c3c([nH]c2c1)[C@@H](CO)N(Cc1ccccn1)CC31CN(C(=O)c2ccccn2)C1,1.5,nt,-5.1,-11.3,11.2,nt,nt
COC(=O)C[C@@H]1CC[C@@H]2[C@@H](COc3ccc(NC(=O)Cc4cccs4)cc3C(=O)N2C)O1,nt,5.9[16.7 µM],nt,65.0*,6.2,-4.7,-19.9%
CC(C)(C)c1ccc(C(=O)Nc2nnc(SCC(=O)NCC3CCCO3)s2)cc1 (stereo not drawn),0.1,-251.5,nt,nt,-140.1,1.6,nt
Cc1ccsc1C(=O)OCC(=O)NCCC1=CCCCC1,nt,-6.0,nt,65.0*,-27.4,nt,-5.4%
C[C@H](CO)N1C[C@H](C)[C@H](CN(C)Cc2ccc(C(=O)Nc3ccccc3N)cc2)Oc2ccc(N(C)C)cc2CC1=O,4.9,-154.4[16.7 µM],37.4,66.6*,31.8,-2.6,0.8%
COC(=O)C(CC#Cc1ccc2c(c1)[C@]1(C(=O)N2)[C@H](c2ccc(OCCO)cc2)N2[C@H](c3ccccc3)[C@H](c3ccccc3)OC(=O)[C@H]2[C@@H]1C(=O)N1CCN(c2ncccn2)CC1)C(=O)OC,-0.2,-13.4[16.7 µM],nt,76.2*,-22.3,nt,2.6%
C[C@@H]1CCCCO[C@H](CN(C)C(=O)Nc2cccc3ccccc23)[C@H](C)CN([C@H](C)CO)C(=O)c2cc(NC(=O)Cc3ccccc3)ccc2O1,2.6,nt,-9.8,-0.9,9.1,nt,nt
CCC(=O)N1[C@H](CO)[C@H](c2ccc(C3=CCCCC3)cc2)[C@H]1CNCC1CCC1,0.8,nt,nt,1.1,nt,-3.0,nt
COc1ccccc1NC(=O)N1[C@@H]2CNC[C@H]1[C@@H]2c1ccc(-c2ccc(C#N)cc2)cc1,-1.6,nt,0.6,54.0*,-4.9,-10.6,-15.9%
C#Cc1ccc([C@H]2C=C(C(=O)NC3CC3)O[C@@H](OCc3ccc(CO)cc3)C2)cc1,-4.4,-4.9[16.7 µM],nt,-27.3,-49.8,nt,nt
C[C@@H]1CN([C@@H](C)CO)C(=O)CCCn2nncc2CO[C@@H]1CN(C)C(=O)Nc1ccc(-c2cccs2)cc1,0.4,27.0,2.9,-9.8,33.6,-0.8,nt
C=C1C(=O)C=C[C@]2(C)C[C@@H]3OC(=O)[C@](C)(O)[C@H]3C[C@@H]12,1.5,-329.9,-177.8,65.3*,67.2*,6.0,14.9%
O=C(C[C@@H]1C=C[C@H](NC(=O)C2CC2)[C@@H](CO)O1)NCc1ccncc1,1.7,8.4[16.7 µM],0.4,-2.3,9.4,3.4,nt
C[C@@H]1CN([C@H](C)CO)S(=O)(=O)c2ccc(C#CCC3CCCC3)cc2O[C@@H]1CN(C)C,-2.5,16.5[16.7 µM],-8.5,19.4,nt,10.8,nt
CCNC(=O)c1cccc(S(=O)(=O)N2CCCCCC2)c1,nt,18.9,nt,66.8*,-11.7,nt,-20.4%
Cc1noc(C)c1NC(=O)Nc1cccc2c1O[C@H](CN(C)Cc1ccc(C(=O)Nc3ccccc3N)cc1)[C@@H](C)CN([C@@H](C)CO)C2=O,-0.8,nt,5.6,-7.7,4.3,-1.0,nt
COC(=O)C[C@@H]1CC[C@@H]2[C@@H](COc3ccc(NC(=O)Nc4ccccc4C)cc3C(=O)N2C)O1,-3.2,5.0[16.7 µM],-4.8,65.5*,13.0,-6.6,-12.9%
C[C@@H]1CN([C@@H](C)CO)C(=O)c2cc(-c3ccc(F)cc3)cnc2O[C@H]1CN(C)C(=O)Cc1ccccc1,-0.2,-8.4[16.7 µM],-1.3,-0.4,nt,nt,nt
COc1cccc(NC(=O)N2CC3(C2)[C@@H](c2ccccc2)[C@@H](CO)N3C(=O)C2CC2)c1,-3.9,nt,nt,2.6,nt,3.6,nt
COCCOC(=O)N1C(=O)[C@@]2(c3cc(C#CCC(C(=O)OC)C(=O)OC)ccc31)[C@H](c1ccccc1OCCO)N1[C@H](c3ccccc3)[C@H](c3ccccc3)OC(=O)[C@H]1[C@@H]2C(=O)N1CCN(c2ncccn2)CC1,1.9,-38.7[16.7 µM],nt,60.8*,14.4,nt,0.8%
O=C(NCc1ccccn1)c1ccc(CNS(=O)(=O)c2cccc(Cl)c2)cc1,nt,4.3,1.5,58.3*,10.9,nt,-14.7%
SMILES,CFTR F508del cor,Env fusion inh,PGC1a acetyl inh,EWS-Fli inh,PAX8 inh HTS,FN deposition inh,DNA binder FP
COC(=O)C[C@@H]1CC[C@@H]2[C@@H](COc3ccc(NC(=O)Nc4cccc(F)c4)cc3C(=O)N2C)O1,-1.2,nt,1.4,68.8*,1.5,-1.0,-10.4%
O=c1[nH]c(=O)n([C@H]2C[C@H](O)[C@@H](CO)O2)cc1F,2.2,70.3*,nt,64.4*,17.4,8.0,-5.1%
O=C(CCl)N1N=C(c2ccco2)CC1c1cccs1 (stereo not drawn),nt,nt,-1.7,nt,nt,nt,nt
C[C@@H]1CN([C@H](C)CO)C(=O)c2cc(NC(=O)CCCCCC(=O)Nc3ccccc3N)ccc2O[C@@H]1CN(C)Cc1ccc(Cl)c(Cl)c1,-3.8,nt,-13.1,68.6*,nt,nt,-0.6%
O=C(NC1CCCC1)C(c1ccccc1)n1c(CSCCOc2ccccc2)nc2ccccc21 (stereo not drawn),3.2,?,nt,60.4*,-11.2,-2.1,2.4%
CCOC(=O)c1c(C)[nH]c(C2=NNC(=Nc3ccccc3)SC2)c1C,nt,-46.8,2.1,-15.3,-7.0,-5.3,nt
C[C@@H]1CCCCO[C@@H](CN(C)CC2CC2)[C@@H](C)CN([C@H](C)CO)C(=O)c2cc(NS(C)(=O)=O)ccc2O1,-1.0,6.0[16.7 µM],7.0,nt,6.1,6.6,nt
CCCNC(=O)N1CC2(C1)[C@@H](c1ccccc1)[C@H](CO)N2C(=O)C1CC1,-2.7,nt,2.7,1.1,1.0,nt,nt
C[C@H]1CN([C@@H](C)CO)C(=O)Cc2cc(NC(=O)Nc3ccc(C(F)(F)F)cc3)ccc2O[C@H]1CN(C)C(=O)Nc1ccc2c(c1)OCO2,0.0,nt,1.1,-5.8,-35.4,nt,nt
CCCCN=C(NNc1ccc(Br)cc1)C(=O)OCC,nt,-6.5,nt,78.8*,-1.5,nt,-8.7%
Cc1ccccc1S(=O)(=O)N1CCCCN2[C@H](CO)[C@@H](c3ccc(-c4ccccc4)cc3)[C@H]2C1,-3.0,nt,-5.7,18.6,43.3,nt,nt
CCCNC(=O)[C@@H]1[C@@H](CO)[C@@H]2Cn3c(ccc(-c4ccccc4)c3=O)[C@@H]2N1CC1CC1,1.8,nt,nt,-1.1,9.2,nt,nt
O=c1cnc2ccccc2n1Cc1ccc(Br)cc1,0.5,-12.9,-8.6,-89.3,-61.9,0.8,nt
OCC1OC(n2ccc3c2ncn2ncnc32)C(O)C1O (stereo not drawn),0.8,55.2*,nt,70.7*,71.9*,6.7,-10.3%
C[C@@H]1CN([C@@H](C)CO)C(=O)c2cc(NC(=O)C3CC3)ccc2O[C@H]1CN(C)Cc1ccc(C(=O)Nc2ccccc2N)cc1,-1.5,17.4[16.7 µM],2.6,39.1,nt,nt,nt
